A selection: hits, their analogues and other compounds. The true share with any hit is near 2.5%.
NTR1 ag – agonists of human NTR1, primary screen, imaging, U2OS cells, beta-arrestin-GFP, high content. hit rate 0.17% among 330,000. activation, % at 20 µM. NTR1-U2OS beta-arrestin-GFP spot imaging, agonist mode;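 active means activation at or above 40% of the spot to cytoplasm intensity ratio, with at least 20 cells analyzed; inconclusive means wells under 20 cells, flagged as cytotoxic or low count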;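 further: 0% = DMSO without peptide and 100% = 100 nM NTR1 peptide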
Target sequence (P30989 whole entry, looked up): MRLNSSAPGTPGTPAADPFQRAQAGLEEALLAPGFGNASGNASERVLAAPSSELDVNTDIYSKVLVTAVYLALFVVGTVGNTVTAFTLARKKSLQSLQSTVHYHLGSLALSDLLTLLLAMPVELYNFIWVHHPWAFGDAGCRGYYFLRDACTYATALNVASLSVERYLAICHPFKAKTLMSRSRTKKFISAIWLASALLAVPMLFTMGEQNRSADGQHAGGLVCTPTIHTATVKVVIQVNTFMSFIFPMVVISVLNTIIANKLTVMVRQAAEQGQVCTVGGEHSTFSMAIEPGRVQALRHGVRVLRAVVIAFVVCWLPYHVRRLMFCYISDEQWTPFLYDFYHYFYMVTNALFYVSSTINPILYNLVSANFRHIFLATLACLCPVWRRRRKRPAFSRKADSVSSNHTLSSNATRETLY
Bfl-1 A1 inh – caspase 3/7 activation in MEF A1-2A-BIM cells, primary screen, A1 inhibitor project, cell-based, luminescence, HTS; Caspase-Glo 3/7 luminescence, 3 h; percent of clofoctol response, vehicle zero; caspase activation, % (no concentration beside the values); hit rate 0.066% among 330,000; AID 2462, 2010;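 active means over half of replicate activation scores above 10%, or exactly half above 10 with the replicate mean above 10; inconclusive means replicate mean below 10 yet half the replicates above 10; inactive means over half of replicates below 10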
MC4R antagonist – MC4R antagonists of cAMP signaling, primary screen, cell-based, TR-FRET, antagonist arm of biased-ligand search | Melanocortin receptor 4 (Homo sapiens), P32245 | MC4R-expressing cells, MTII-stimulated cAMP, LANCE TR-FRET | inhibition, % at 6.5 µM | hit rate 0.48% among 360,000;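 active means inhibition above its plate's cutoff, the mean of tested wells on that plate plus 3 SD, cut at about 29% in these data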;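 further: 0% = Melanotan II alone and 100% = Melanotan II plus saturating MCL0020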
Target sequence (P32245 whole entry, looked up): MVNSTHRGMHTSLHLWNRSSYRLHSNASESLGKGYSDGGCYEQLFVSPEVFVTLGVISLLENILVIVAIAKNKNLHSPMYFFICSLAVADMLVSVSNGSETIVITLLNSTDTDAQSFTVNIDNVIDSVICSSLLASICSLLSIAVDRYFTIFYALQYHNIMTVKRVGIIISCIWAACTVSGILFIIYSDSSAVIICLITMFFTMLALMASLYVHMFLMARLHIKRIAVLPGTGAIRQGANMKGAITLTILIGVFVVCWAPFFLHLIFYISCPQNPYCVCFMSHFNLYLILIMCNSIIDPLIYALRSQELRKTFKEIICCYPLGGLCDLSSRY
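Material: U2OS-MC4R stable cell line | Reagent: Melanotan II challenge after compound preincubation | Doses: One concentration, 6.5 µM nominal | Incubation: 30-min compound preincubation, 1-h Melanotan II challenge, 1-h detection, room temperature | Signal: TR-FRET cAMP assay | Replicates: One well per compound, no replicates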
HGIII-sPLA2 inh – human group III sPLA2 inhibitors, primary screen, biochemical, QFRET, BODIPY PC-A2 liposome substrate | Group 3 secretory phospholipase A2 (Homo sapiens), Q9NZ20 | QFRET BODIPY PC-A2 liposome hydrolysis, fluorescence | inhibition, % at 12.2 µM | hit rate 0.56% among 370,000;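 active means inhibition above mean plus 3 SD of compounds lying within the high and low control bounds, cut at about 19% in these data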;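 further: 0% = median of test compound wells and 100% = no enzyme DMSO wells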
MC4R barr agon – MC4R agonists recruiting beta-arrestin, primary screen, cell-based, luminescence, agonist arm of biased-ligand search | U2OS MC4R beta-arrestin complementation; percent of melanotan II response, DMSO zero | activation, % at 8.9 µM | hit rate 0.98% among 360,000 | AID 540308, 2011;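 active means activation above a per-plate cutoff, the mean activation of sample wells on that plate plus 3 SD, cut at about 8% in these data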
Granule exo inh – LAMP-1 surface exposure blockers, TALL-104 cells – cell-based, flow cytometry, MLPCN library, primary screen; hit rate 0.66% among 360,000; inhibition, % at 10 µM; TALL-104 LAMP-1 surface exposure; cells stimulated with thapsigargin and PMA;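 active means inhibition above about 55%, limit read from the data; inconclusive means no clear call, values can overlap the other calls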
hGIII sPLA2 conf – human group III sPLA2 inhibitors, confirmation, biochemical, QFRET, triplicate | shares compounds with HGIII-sPLA2 inh | recombinant hGIII-sPLA2, BODIPY PC-A2 QFRET fluorescence | inhibition, % at 12.2 µM | hit rate 34% among 2,000 | AID 743280, 2014;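 active means mean inhibition across triplicates above the hit cutoff set in the earlier primary screen, cut at about 19% in these data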;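 further: 0% = enzyme with DMSO and 100% = DMSO wells lacking enzyme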
535nm interf – 535nm fluorescence optical interference, confirmation, artefact control for HGIII-sPLA2 inhibitor project, biochemical, QFRET; shares compounds with HGIII-sPLA2 inh; BODIPY FL product fluorescence interference; inhibition, % at 12.2 µM; hit rate 8.5% among 2,000;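 active means average inhibition above the solvent-only control mean plus 3 SD, cut at about 6% in these data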;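 further: 0% = DMSO with substrate plus product and 100% = DMSO with substrate alone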
BODIPY interf DR – 535nm fluorescence optical interference, dose response, artefact control for HGIII-sPLA2 inhibitor project, biochemical, QFRET | shares compounds with HGIII-sPLA2 inh | BODIPY FL product fluorescence interference, cell-free | IC50, µM | 240 tested, under 10 active | AID 743455, 2014;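 active means IC50 at or below 10 µM; inactive means IC50 above 10 µM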
An asterisk follows results filed as active; ? = inconclusive; · = no result given.

SMILES | NTR1 ag | Bfl-1 A1 inh | MC4R antagonist | HGIII-sPLA2 inh | MC4R barr agon | Granule exo inh | hGIII sPLA2 conf | 535nm interf | others
Cc1cc(C)c2nc(NNC(=O)c3ccc(S(=O)(=O)N4CCCC(C)C4)cc3)sc2c1 (stereo unspecified) | 18.2 | 0.4 | 19.9 | 36.3* | 0.6 | 0.7 | 45.6* | 6.5*
COC(=O)c1c(NC(=O)CSc2nc3ccccc3c(=O)n2Cc2ccco2)sc(C)c1C | -0.2 | -0.1 | 1.6 | 19.4* | -1.9 | -3.8 | 0.5 | -0.4
COc1ccc(NC(=O)c2cc(S(=O)(=O)N3CCOCC3)cs2)cc1 | 0.1 | -1.1 | -1.1 | -5.8 | -2.0 | -4.0 | · | ·
O=S1(=O)C=CCN1Cc1cn(Cc2ccc(Cl)cc2)nn1 | · | · | · | 1.0 | · | · | · | ·
Cc1cc(-c2nc3ncccc3o2)ccc1NC(=S)NC(=O)c1ccco1 | 9.5 | -0.8 | -8.1 | 20.7* | -1.3 | ? | 7.7 | -22.4
C=CCNC(=O)/C=C/c1cccs1 | 0.2 | -0.9 | -0.3 | -0.2 | -3.0 | -2.2 | · | ·
COc1ccc(-n2nc(C(=O)NCC(=O)NC(C)C)c3ccccc3c2=O)cc1Cl | 0.9 | 1.2 | -7.2 | 5.9 | -0.8 | 21.1 | · | ·
O=C(Cc1c[nH]c2ccccc12)Nc1ccc(Nc2cccnc2)c(-c2cccc(Cl)c2)c1 | · | · | · | -48.8 | · | · | · | ·
C/C(=N\N=C\c1cccc(F)c1)c1nnn(-c2nonc2N)c1C | 0.9 | -0.1 | 5.2 | 20.5* | -2.1 | 6.6 | -4.7 | -6.8
Cc1ccccc1Cn1nnc(-c2ccc3c(c2)OCO3)n1 | 2.6 | 0.0 | -0.2 | -2.1 | -1.6 | -0.4 | · | ·
O=C(/C=C/c1cccs1)NC(=S)NNC(=O)Cc1cccs1 | 1.7 | -0.3 | 8.0 | 29.3* | -2.9 | -1.1 | 39.0* | -7.0 | BODIPY interf DR=>122
COc1ccc(CNC(C)CCc2ccccc2)cc1 (stereo unspecified) | -0.7 | -1.2 | -0.6 | 20.5* | 0.6 | -1.0 | 8.9 | -15.7
CN(C)C(=O)CCC(=O)N(C)CC1CCCN(CCc2ccc(F)cc2)C1 (stereo unspecified) | -0.1 | 0.6 | 7.1 | -3.3 | -2.3 | 2.7 | · | ·
Cc1ccc2nc(-c3ccc(NC(=O)CCS(=O)(=O)c4ccccc4)cc3)sc2c1 | 1.7 | -5.9 | 11.7 | -12.2 | -1.4 | 7.2 | · | ·
O=C(NNC(=S)Nc1ccc(Cl)cc1)c1ccccc1OC(F)F | -0.5 | -0.4 | 18.0 | 23.6* | -2.2 | -2.3 | 28.0* | 8.5*
COc1ccc(C2NCCc3c2[nH]c2ccccc32)cc1CSc1nc2ccccc2s1 (stereo unspecified) | · | -0.2 | 12.6 | 19.8* | 7.5 | 35.1 | -2.3 | -3.9
CC(C)N1CCCCC(NC(=O)c2cccc(C(F)(F)F)c2)C1=O (stereo unspecified) | · | · | · | 6.0 | · | · | · | ·
COc1nc(NC(C)C)nc(N(C#N)CN2C(=O)c3ccccc3S2(=O)=O)n1 | 2.0 | 0.9 | 17.4 | 3.4 | -0.3 | 2.9 | · | ·
COCCNc1nc(NCc2cnc(C)cn2)c2sccc2n1 | · | · | 2.8 | 21.7* | 0.7 | -8.1 | -2.1 | -6.7
Cc1ccc(Cn2c(=O)n(CCC(=O)NCc3ccc4c(c3)OCO4)c(=O)c3ccccc32)cc1 | -1.1 | -1.0 | 6.6 | -2.5 | 2.2 | 6.0 | · | ·
Cc1ccccc1NC(=O)Cc1nc(COC(=O)c2cc(Cl)ccc2O)cs1 | 3.4 | -0.1 | 12.9 | -28.7 | 3.4 | 3.3 | · | ·
CCOc1ccc(NC(=O)CSc2nnc(-c3n[nH]c4c3CCC4)n2N)cc1 | · | · | · | -5.2 | · | · | · | ·
CCn1c(O)c(/C=C2\C=NN=C2c2ccccc2)sc1=S | 9.7 | 0.6 | 15.3 | -22.9 | -1.3 | 8.3 | · | ·
O=c1oc2ccccc2cc1-c1csc(NN=C2CCCC2)n1 | 5.3 | 1.2 | -0.5 | 20.1* | 6.2 | 0.3 | 7.5 | -3.1
CNC(=S)N/N=C/c1cc(Br)cc(Br)c1O | 0.1 | -2.2 | -1.1 | 44.0* | 1.0 | 2.4 | 51.3* | 4.8 | BODIPY interf DR=>122
SMILES | NTR1 ag | Bfl-1 A1 inh | MC4R antagonist | HGIII-sPLA2 inh | MC4R barr agon | Granule exo inh | hGIII sPLA2 conf | 535nm interf | others
COc1ccc(C(=O)NC(=S)NNC(=O)c2c(-c3ccccc3)noc2C)cc1OC | 1.6 | 0.1 | 3.1 | 19.9* | -1.0 | -5.8 | 29.1* | -9.7 | BODIPY interf DR=>122
CCCCCCc1c[nH]c2ccc(O)c(-c3ccccc3)c12 | · | · | · | -8.0 | · | · | · | ·
CC(C)c1ccc(NC(=O)Nc2nc(C(N)COCc3ccccc3)cs2)cc1 (stereo unspecified) | · | · | 19.6 | 21.7* | 8.0 | 15.0 | 7.9 | -3.3
O=C1N2CCc3ccccc3C2CS(=O)(=O)N1Cc1ccc(F)cc1 (stereo unspecified) | · | · | · | -7.2 | · | · | · | ·
O=C(CSc1nnc(-c2cccc(Cl)c2)n1Cc1ccco1)Nc1ccc2c(c1)OCO2 | · | · | · | -19.2 | · | · | · | ·
CCCCn1c(/C=N/Nc2nc3ccccc3[nH]2)nc2ccccc21 | 1.4 | -0.4 | 7.3 | 35.4* | -4.7 | 5.9 | 31.1* | -18.3
O=C(Nc1ccc([N+](=O)[O-])cn1)c1cccnc1 | 0.4 | -1.0 | -1.0 | 19.5* | -0.8 | 14.2 | 4.9 | -4.0
OCC[C@H]1C[C@H](O)[C@@H](O)[C@]2(CCCc3ccccc3O2)O1 | 11.4 | 0.0 | 4.3 | -1.7 | -2.2 | 1.2 | · | ·
CCOc1ccc(C2Nc3ccc4ccccc4c3-c3c2c(=O)oc2ccccc32)cc1 (stereo unspecified) | 2.9 | -0.6 | 0.9 | -1.1 | 0.0 | 5.3 | · | ·

Screening data from PubChem.
